# Columns and labels:
# [1] = DPH fluorescence anisotropy: membrane fluidity and phase transition temperature; type: physicochemical; conditions: lipid-to-drug molar ratio 8:1
# [2] = Hydration of drug in buffer in the absence of lipids; type: physicochemical; conditions: after solvent removal and hydration in buffer
# [3] = Plasma time course of anti-HIV drug combination lipid nanoparticles in primates; conditions: male, Macaca nemestrina (macaque), in vivo, sc
# [4] = Drug incorporation efficiency into lipid-drug nanoparticles; type: physicochemical; conditions: for Drug incorporation (% total): anti-HIV drug combination LNPs (ATV+RTV+TFV) used in primates, preclinical scale; for Incorporation efficiency (%): DSPC:DSPE-mPEG2000 8:2, mean ± SD of 4
# Summary of the method: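 Film rehydrated in 0.9% NaCl with 20 mM sodium bicarbonate (pH 7.4) at 60°C for 2 h, then sonicated or homogenized. 50 μL aliquot dialyzed (MWCO 6,000-8,000) against 1,000 mL pH 7.4 buffer; drug quantified by HPLC/MS/MS. Efficiency = incorporated/total loaded ×100%.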
# [5] = 12 HIV infected patients, prospective clinical study; cited from earlier work
AUC fraction (% total) 8-168 h [3] [%],Drug incorporation (% total) [4] [%],Incorporation efficiency (%) ([4]; lipid : drug 5 : 1 (mol/mol)),Incorporation efficiency (%) ([4]; lipid : drug 8 : 1 (mol/mol)),Incorporation efficiency (%) ([4]; lipid : drug 20 : 1 (mol/mol)),"Incorporation efficiency ([4]; range over lipid-to-drug molar ratios 5:1, 8:1 and 20:1)",Structure (SMILES),Effect on DPH polarization / membrane order versus drug-free lipid control [1],Reduction of Tc versus control LNPs [1] [°C],Behaviour in the absence of lipids in the mixture [2],Lymph node intracellular drug levels lower than those in blood [5] [%]
,,,,,,"CC(C)CN(C[C@@H](O)[C@H](Cc1ccccc1)NC(=O)O[C@H]1CO[C@H]2OCC[C@H]21)S(=O)(=O)c1ccc(N)cc1 [Darunavir (DRV), Darunavir]",decreased the polarization of DPH,1.6,formed precipitates,
80.4,,,,,,"CC(C)c1nc(CN(C)C(=O)N[C@H](C(=O)N[C@@H](Cc2ccccc2)C[C@H](O)[C@H](Cc2ccccc2)NC(=O)OCc2cncs2)C(C)C)cs1 [Ritonavir (RTV), ritonavir]",,,,
95.3,85.5 ± 8.2,96.5 ± 2.6,96.2 ± 3.8,97.4 ± 1.8,96.2-97.4%,"COC(=O)N[C@H](C(=O)N[C@@H](Cc1ccccc1)[C@@H](O)CN(Cc1ccc(-c2ccccn2)cc1)NC(=O)[C@@H](NC(=O)OC)C(C)(C)C)C(C)(C)C [Atazanavir (ATV), Atazanavir]",less influence on the membrane order,,formed precipitates,≤ 99
97.4,6.1 ± 0.8,,,,,"C[C@H](Cn1cnc2c(N)ncnc21)OCP(=O)(O)O [Tenofovir (TFV), tenofovir]",,,,
